Data: ChEMBL document CHEMBL1275278, “Synthesis and pharmacological evaluation of clubbed isopropylthiazole derived triazolothiadiazoles, triazolothiadiazines and mannich bases as potential antimicrobial and antitubercular agents” (Eur J Med Chem, 2010)
In brackets after ≈: the same amount, converted by molar mass.

Tests used:
[1] = test system: Escherichia coli; test: Antibacterial activity against Escherichia coli ATCC 10536 after 24 hrs by broth microdilution method; format: functional; conditions: ATCC 10536, 24 h
How it was run: (§1)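 Broth dilution in Mueller-Hinton broth. Tubes inoculated at 10⁵ cfu/mL and incubated 37 °C for 24 h. MIC taken as lowest concentration completely inhibiting growth. Media and media-plus-DMSO growth controls; ciprofloxacin and norfloxacin as reference standards.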

[2] = test system: Saccharomyces cerevisiae; test: Antifungal activity against Saccharomyces cerevisiae ATCC 9763 after 24 hrs by broth microdilution method; format: functional; conditions: ATCC 9763, 24 h
[3] = test system: A549; test: Cytotoxicity against human A549 cells assessed as cell viability at 250 uM by MTT assay; format: cell-based; conditions: a549, 250 µM
How it was run: (§2)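 A549 lung adenocarcinoma cells grown with fetal bovine serum. Compounds held as 10 mM DMSO stocks at −20 °C and diluted in culture medium before treatment (50–250 µM). Viability read by MTT assay against untreated cells and DMSO vehicle control. Two experiments, each with triplicate readings.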

[4] = test system: Candida tropicalis; test: Antifungal activity against Candida tropicalis ATCC 1369 after 24 hrs by broth microdilution method; format: functional; conditions: ATCC 1369, 24 h
[5] = test system: Staphylococcus aureus; test: Antibacterial activity against Staphylococcus aureus ATCC 11632 after 24 hrs by broth microdilution method; format: functional; conditions: ATCC 11632, 24 h; how it was run: as §1
[6] = test system: Klebsiella pneumoniae; test: Antibacterial activity against Klebsiella pneumoniae ATCC 10031 after 24 hrs by broth microdilution method; format: functional; conditions: ATCC 10031, 24 h; how it was run: as §1
[7] = test system: Mycobacterium tuberculosis; test: Antimycobacterial activity against Mycobacterium tuberculosis H37Rv after 21 days by broth dilution assay; format: functional; conditions: 504 h
How it was run: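 Frozen culture in Middlebrook 7H9 broth with 10% albumin-dextrose-catalase and 0.2% glycerol, thawed and diluted in broth to 10⁵ cfu/mL. Compounds dissolved in DMSO, twofold diluted in broth; final DMSO 1.3%. Tubes inoculated, incubated at 37 °C. Growth compared visually against drug-free and drug- and inoculum-free controls and isoniazid. MIC = lowest concentration inhibiting ≥99% of the starting bacterial population.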

[8] = test system: Pseudomonas aeruginosa; test: Antibacterial activity against Pseudomonas aeruginosa ATCC 10145 after 24 hrs by broth microdilution method; format: functional; conditions: ATCC 10145, 24 h; how it was run: as §1
[9] = test system: Aspergillus niger; test: Antifungal activity against Aspergillus niger ATCC 6275 after 24 hrs by broth microdilution method; format: functional; conditions: ATCC 6275, 24 h
[10] = test system: Bacillus subtilis; test: Antibacterial activity against Bacillus subtilis ATCC 60511 after 24 hrs by broth microdilution method; format: functional; conditions: ATCC 60511, 24 h; how it was run: as §1
[11] = test system: Enterococcus faecalis; test: Antibacterial activity against Streptococcus faecalis ATCC 14506 after 24 hrs by broth microdilution method; format: functional; conditions: ATCC 14506, 24 h; how it was run: as §1
[12] = Cytotoxicity against human A549 cells assessed as cell viability at 250 uM by MTT assay relative to control; format: cell-based; conditions: read-out: Activity; how it was run: as §2

Structure (SMILES) | MIC [1] | MIC [2] | Activity [3] | MIC [4] | MIC [5] | MIC [6] | MIC [7] | MIC [8] | MIC [9] | MIC [10] | MIC [11] | viability at 250 µM [12]
CC(C)c1csc(-c2nnc3n2NC(c2ccc(F)cc2F)S3)n1 (stereo not given) | 16 µg/mL (≈ 43.8 µM) | 62.5 µg/mL (≈ 171 µM) | Toxic | 125 µg/mL (≈ 342 µM) | 8 µg/mL (≈ 21.9 µM) | 31.2 µg/mL (≈ 85.5 µM) | 4 µg/mL (≈ 10.9 µM) | 16 µg/mL (≈ 43.8 µM) | 31.2 µg/mL (≈ 85.5 µM) | 4 µg/mL (≈ 10.9 µM) | 4 µg/mL (≈ 10.9 µM) | –
COc1ccc(C(=O)Nn2c(-c3nc(C(C)C)cs3)n[nH]c2=S)cc1 | 8 µg/mL (≈ 21.3 µM) | 4 µg/mL (≈ 10.7 µM) | – | 8 µg/mL (≈ 21.3 µM) | 62.5 µg/mL (≈ 166 µM) | 16 µg/mL (≈ 42.6 µM) | 16 µg/mL (≈ 42.6 µM) | 8 µg/mL (≈ 21.3 µM) | 16 µg/mL (≈ 42.6 µM) | 62.5 µg/mL (≈ 166 µM) | 125 µg/mL (≈ 333 µM) | 50%
CC(C)c1csc(-c2nn(CN3CCN(C)CC3)c(=S)n2/N=C/c2ccccc2Cl)n1 | 125 µg/mL (≈ 263 µM) | 125 µg/mL (≈ 263 µM) | – | 125 µg/mL (≈ 263 µM) | 16 µg/mL (≈ 33.6 µM) | 16 µg/mL (≈ 33.6 µM) | 31.2 µg/mL (≈ 65.6 µM) | 31.2 µg/mL (≈ 65.6 µM) | 62.5 µg/mL (≈ 131 µM) | 125 µg/mL (≈ 263 µM) | 31.2 µg/mL (≈ 65.6 µM) | –
CC(C)c1csc(-c2nn(CN3CCN(C)CC3)c(=S)n2/N=C/c2ccc(N(C)C)cc2)n1 | 16 µg/mL (≈ 33 µM) | 16 µg/mL (≈ 33 µM) | – | 31.2 µg/mL (≈ 64.5 µM) | 31.2 µg/mL (≈ 64.5 µM) | 4 µg/mL (≈ 8.25 µM) | 4 µg/mL (≈ 8.25 µM) | 31.2 µg/mL (≈ 64.5 µM) | 8 µg/mL (≈ 16.5 µM) | 8 µg/mL (≈ 16.5 µM) | 4 µg/mL (≈ 8.25 µM) | 50%
COc1cc(/C=N/n2c(-c3nc(C(C)C)cs3)nn(CN3CCN(C)CC3)c2=S)cc(OC)c1OC | 8 µg/mL (≈ 15 µM) | 125 µg/mL (≈ 235 µM) | – | 62.5 µg/mL (≈ 118 µM) | 16 µg/mL (≈ 30.1 µM) | 16 µg/mL (≈ 30.1 µM) | 8 µg/mL (≈ 15 µM) | 31.2 µg/mL (≈ 58.8 µM) | 16 µg/mL (≈ 30.1 µM) | 4 µg/mL (≈ 7.52 µM) | 8 µg/mL (≈ 15 µM) | 50%
CC(C)c1csc(-c2nn(CN3CCOCC3)c(=S)n2/N=C/c2ccccc2Cl)n1 | 62.5 µg/mL (≈ 135 µM) | 125 µg/mL (≈ 270 µM) | – | 125 µg/mL (≈ 270 µM) | 31.2 µg/mL (≈ 67.5 µM) | 16 µg/mL (≈ 34.6 µM) | 31.2 µg/mL (≈ 67.5 µM) | 62.5 µg/mL (≈ 135 µM) | 31.2 µg/mL (≈ 67.5 µM) | 125 µg/mL (≈ 270 µM) | 62.5 µg/mL (≈ 135 µM) | –
COc1cc(/C=N/n2c(-c3nc(C(C)C)cs3)nn(CN3CCOCC3)c2=S)cc(OC)c1OC | 125 µg/mL (≈ 241 µM) | 125 µg/mL (≈ 241 µM) | – | 62.5 µg/mL (≈ 121 µM) | 125 µg/mL (≈ 241 µM) | 16 µg/mL (≈ 30.8 µM) | 31.2 µg/mL (≈ 60.3 µM) | 62.5 µg/mL (≈ 121 µM) | 62.5 µg/mL (≈ 121 µM) | 62.5 µg/mL (≈ 121 µM) | 62.5 µg/mL (≈ 121 µM) | –
COc1ccc(C2=Nn3c(nnc3-c3nc(C(C)C)cs3)SC2)cc1 | 16 µg/mL (≈ 43.1 µM) | 16 µg/mL (≈ 43.1 µM) | – | 31.2 µg/mL (≈ 84.1 µM) | 8 µg/mL (≈ 21.5 µM) | 16 µg/mL (≈ 43.1 µM) | 4 µg/mL (≈ 10.8 µM) | 8 µg/mL (≈ 21.5 µM) | 16 µg/mL (≈ 43.1 µM) | 8 µg/mL (≈ 21.5 µM) | 4 µg/mL (≈ 10.8 µM) | 50%
